Compound activity as filed in PubChem BioAssay.
SENP8 block-1 – SENP8 protease inhibition; AID 2540; Q96LD8; inhibition, % at 10 µM; 330,000 compounds, 1.2% hits; purified SENP8, Z-RLRGG-aminoluciferin cleavage, luminescence; in the data active = inhibition above about 50%
CendR NRP1 mod – modulators of CendR peptide binding to human neuropilin-1; O14786; FAM-RPARPAR peptide binding to NRP-1, fluorescence polarization; inhibition, % at 25 µM; 360,000 compounds, 0.85% hits; AID 602438;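 active = inhibition or corrected inhibition above about 18%, plus a signal ratio from 0.5 to 1.5, limit read from the data, passing the limit was not always enough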
SENP6 inh – inhibitors of human SENP6 protease | Recombinant SENP6 catalytic domain, aminoluciferin luminescence | inhibition, % at 10 µM | 330,000 compounds, 1.8% hits | AID 2599;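 active = inhibition above about 50% at the single tested dose, limit read from the data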;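 note: plate controls were DMSO wells with enzyme for no effect and DMSO wells lacking enzyme for full effect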
SENP8 block-2 – inhibitors of human SENP8 protease; recombinant SENP8, Nedd8 substrate fluorescence; inhibition, % at 20 µM; 360,000 compounds, 0.64% hits; AID 602440; in the data active = inhibition mostly above about 40%, no sharp cut-off; inactive = mostly below about 27%
SENP7 inh – SENP7 protease inhibition | Q9BQF6 | recombinant SENP7, Z-RLRGG-aminoluciferin luminescence, 40 min | inhibition, % at 5 µM | 330,000 compounds, 1.5% hits;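 active = inhibition above about 50% at the single test dose, limit read from the data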;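 note: plate controls were DMSO with enzyme for no effect and no enzyme buffer wells for full effect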
Target sequence (Q9BQF6 706-1050 limits assumed): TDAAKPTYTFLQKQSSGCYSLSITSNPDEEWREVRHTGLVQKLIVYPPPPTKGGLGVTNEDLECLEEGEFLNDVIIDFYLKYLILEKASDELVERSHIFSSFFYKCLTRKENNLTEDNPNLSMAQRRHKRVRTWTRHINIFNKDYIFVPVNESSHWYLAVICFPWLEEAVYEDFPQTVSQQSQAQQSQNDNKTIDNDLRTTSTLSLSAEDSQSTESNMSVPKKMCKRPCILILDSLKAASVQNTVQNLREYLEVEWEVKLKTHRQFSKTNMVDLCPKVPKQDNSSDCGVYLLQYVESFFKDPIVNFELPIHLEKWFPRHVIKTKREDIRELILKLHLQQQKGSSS
SENP1 inh – SENP1 (human) catalytic domain inhibition. Q9P0U3. inhibition, % at 10 µM. 360,000 compounds, 0.21% hits. recombinant SENP1 catalytic domain, CyPet-SUMO1-YPet FRET cleavage;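 active = inhibition at least 30% at 10 µM, raw YFP signal under a set limit, fluorescence ratio 0.5 to 1.5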;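 note: 0% = enzyme with DMSO and 100% = no enzyme wells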
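Test system: hSENP1 catalytic domain, recombinant; Amount: 20 pM final SENP1 enzyme; Medium: Tris pH 8 buffer plus EDTA, NaCl, BME, BSA, NP40, catalase; Schedule: 50 min enzyme reaction, room temperature, light-protected; Technique: FRET fluorescence in CFP and YFP emission channels; Controls: no-enzyme wells low, DMSO-plus-enzyme wells high control.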
SENP8 confirm – human SENP8 inhibition, confirmed | shares compounds with SENP7 inh | Recombinant SENP8, Z-RLRGG-aminoluciferin luminescence, 60 min | inhibition, % at 12.5 µM | 6,200 compounds, 40% hits | AID 488912;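 active = mean inhibition across replicates above about 50%, limit read from the data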
SENP6 conf – confirmation of human SENP6 protease inhibitors | recombinant SENP6, Z-RLRGG-aminoluciferin luminescence | 6,200 compounds, 58% hits | shares compounds with SENP7 inh | inhibition, % at 12.5 µM | AID 488915
SENP7 confirm – confirmation of human SENP7 protease inhibitors; AID 488917; recombinant SENP7, Z-RLRGG-aminoluciferin luminescence, 40 min; shares compounds with SENP7 inh; inhibition, % at 12.5 µM; 6,200 compounds, 69% hits
Casp3 SENP sel – caspase-3 inhibition (SENP selectivity assay). shares compounds with SENP7 inh. inhibition, % at 12.5 µM. purified caspase-3, Z-DEVD-aminoluciferin luminescence, 60 min. 6,200 compounds, 60% hits;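 active = mean inhibition above about 50%, limit read from the data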;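 note: plate controls were enzyme with DMSO for no effect and wells without caspase-3 for full effect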
Target sequence (P42574 28-227 limits assumed): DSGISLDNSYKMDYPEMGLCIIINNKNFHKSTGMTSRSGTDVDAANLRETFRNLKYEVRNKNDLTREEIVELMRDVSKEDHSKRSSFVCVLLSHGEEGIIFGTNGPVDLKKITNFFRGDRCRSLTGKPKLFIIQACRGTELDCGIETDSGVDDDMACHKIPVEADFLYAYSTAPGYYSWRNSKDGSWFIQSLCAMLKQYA
SENP luc ctr – luminescence interference (SENP counter-screen); shares compounds with SENP7 inh; Pre-incubated SENP8/Z-RLRGG-aminoluciferin, luciferase luminescence interference; inhibition, % at 12.5 µM; 6,200 compounds, 39% hits;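 active = mean inhibition above about 50% when retested at one dose, limit read from the data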;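 note: plate controls were DMSO wells with completed reaction for no effect and substrate without enzyme for full effect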
An asterisk follows results filed as active; x = no result given. The list is not random: actives were taken first. Their share in the collection is about 3.3%.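 Rule for the calls, unless noted: active = mean inhibition above about 50% in the one-dose retest (limit read from the data); inactive = the rest.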

SMILES	SENP8 block-1	CendR NRP1 mod	SENP6 inh	SENP8 block-2	SENP7 inh	SENP1 inh	SENP8 confirm	SENP6 conf	SENP7 confirm	Casp3 SENP sel	SENP luc ctr
Cc1cc(=O)[nH]c(S/C=C/c2ccccc2)n1	77*	8	64*	2	90*	0	89*	90*	98*	94*	89*
Oc1ccc(N=Nc2ccc3ccccc3c2)cc1	98*	15	98*	30	101*	2	99*	100*	102*	98*	94*
O=C(Nc1ccccc1Cl)O/N=C/c1ccc(F)cc1	x	5	x	17	x	4	x	x	x	x	x
CN(C)C(=O)COc1ncnc2sc(-c3ccccc3)cc12	2	5	3	-20	0	-10	x	x	x	x	x
C=C(CN(C)C)C(=O)c1ccc2c(c1)OCO2	x	18	x	-2	x	1	x	x	x	x	x
CCOCC(=O)Nc1cc(C(=O)Nc2cc(C)cc(C)c2)ccc1Cl	79*	x	-32	x	93*	x	83*	54*	90*	89*	47
Cc1ccc(-c2cnc3ccccc3n2)cc1C	95*	-11	94*	-49	98*	2	97*	100*	103*	96*	48
COc1ccc(Cl)cc1NC(=S)NNC(=O)c1cccs1	66*	5	86*	-36	81*	0	-2	0	14	-2	27
Cc1ccc(-c2nc(-c3ccccn3)no2)cc1	98*	-1	99*	27	99*	4	4	101*	103*	100*	99*
N#Cc1sc2nc(-c3ccccc3)cc(-c3ccco3)c2c1N	93*	-18	86*	-235	37	-17	4	30	3	13	3
CCOC(=O)c1ccc(NC(=O)c2ccccc2C)cc1	58*	-5	70*	6	65*	2	69*	59*	87*	54*	55*
CCc1c(C(=O)NC(C)C2CCCO2)csc1C (stereo unspecified)	-3	12	0	6	-5	-1	x	x	x	x	x
O=C(NNc1cc(N2CCOCC2)nc(N2CCOCC2)n1)c1ccc(Cl)c(Cl)c1	10	9	49	5	14	-65	x	x	x	x	x
Cc1ccc(C(=O)N/C(=C\c2ccc(-c3ccccc3[N+](=O)[O-])o2)C(=O)NCCCN(C)C)cc1	26	8	50*	-6	15	-45	13	35	13	2	0
O=c1cc(NCCCO)c2ccccc2o1	-2	14	-7	10	4	1	x	x	x	x	x
CCCCNC(=O)C(NC(=O)c1cccc(C(F)(F)F)c1)C(=O)c1ccccc1 (stereo unspecified)	x	-4	x	30	x	2	x	x	x	x	x
N/C(=N\OC(=O)c1ccc(Cl)c(Cl)c1)c1cccnc1	24	3	67*	17	64*	1	17	22	31	31	15
CCc1cc[n+](C2=C([O-])c3ccccc3C(=O)/C2=N\S(=O)(=O)c2cccs2)cc1	53*	14	84*	90*	47	9	36	80*	49	22	3
CCc1ccc(-c2csc(NC(=O)Oc3ccccc3)n2)cc1	-3	-8	19	-1	-4	0	x	x	x	x	x
S=C1NC(c2ccccc2)N2C(=S)NC(c3ccccc3)N12 (stereo unspecified)	38	3	69*	15	52*	0	8	15	45	6	8
O=C(N/N=C/c1cccc([N+](=O)[O-])c1)c1ccc2c(c1)OCCO2	-4	6	-17	34	-4	-1	x	x	x	x	x
CCOc1ccccc1N1CCN(C(=O)c2cc(S(=O)(=O)N(C)C)ccc2N2CCCC2)CC1	11	-3	-5	-28	-10	0	x	x	x	x	x
O=C(Nc1ccc2c(c1)OCCO2)c1cnc2ccccn2c1=O	29	9	57*	12	6	-1	11	-1	10	39	6
CC(C)N1C(=O)NC2NC(=O)N(C(C)C)C21 (stereo unspecified)	x	15	x	6	x	-8	x	x	x	x	x
COc1ccc(-c2nnc(-c3ccc(F)cc3)o2)cc1	57*	-7	58*	-96	69*	0	8	9	12	1	8
SMILES	SENP8 block-1	CendR NRP1 mod	SENP6 inh	SENP8 block-2	SENP7 inh	SENP1 inh	SENP8 confirm	SENP6 conf	SENP7 confirm	Casp3 SENP sel	SENP luc ctr
COc1cccc2sc(Nc3nc(-c4ccccn4)cs3)nc12	42	-8	65*	-84	45	-15	-7	56*	85*	28	12
CC(=O)Nc1cccc(NC(=O)c2cc3ccccc3o2)c1	62*	2	84*	4	84*	-1	79*	78*	95*	88*	83*
CCCCn1c(O)c2n(c1=O)Cc1ccccc1N=C2c1ccccc1	x	0	x	38	x	2	x	x	x	x	x
O=C(COc1ccc(Cl)cc1Cl)Nc1ccc(C(=O)Nc2ccccc2C(=O)O)cc1	-10	-79	0	-25	-4	1	x	x	x	x	x
CSc1nccc(N/N=C/c2ccccc2)n1	53*	15	64*	11	74*	-1	43	45	81*	69*	3
Nc1cccc2nc3ccccc3cc12	0	8	-2	-377	3	-31	x	x	x	x	x
Cc1c(N=C2N=C(NC(=O)NC(C)(C)C)c3ccccc32)c(=O)n(-c2ccccc2)n1C	-6	10	-11	9	-1	-48	x	x	x	x	x
CC(C)(C)C(c1nc2ccccc2[nH]1)n1c(-c2cc(Cl)cc(Cl)c2)nc2ccccc21 (stereo unspecified)	x	4	x	-7	x	-2	x	x	x	x	x
Cc1ccc(NC2=C(NCCO)C(=O)c3ccccc3C2=O)cc1	47	8	70*	-44	36	-19	34	56*	22	16	2
Cc1cccc(NC(=S)NNc2cccc(Cl)c2)c1	-9	0	-21	-1	2	1	x	x	x	x	x
COc1ccc(/C=N/NS(=O)(=O)c2ccc(C)cc2)cc1OC(=O)c1ccccc1	9	-4	2	10	3	1	x	x	x	x	x
COc1cc2nc(Nc3ccc(C)c(Cl)c3)nc(N)c2cc1OC	13	-2	28	-297	39	1	x	x	x	x	x
